≈ marks a conversion by molar mass, not a printed value. Calls of active or inactive are those of the source. The rule behind the calls is not given here.
What was measured:
Nakaseomyces glabratus [1] = test: Growth inhibition of Candida glabrata 21231 isolate in YEPD agar plates at 4 mg/ml; format: functional, organism-based
Outline: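 Dye susceptibility on YEPD agar plates with dye at increasing levels from 0.1 to 4 mg/ml. Inocula ranged from 2 × 10^6 to 2 × 10^2 cells. The read-out is the minimum dye concentration that inhibited growth of the same quantity of cells.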

Nakaseomyces glabratus [2] = test: Growth inhibition of polyene-resistant Candida glabrata 21229 isolate in YEPD agar plates at 4 mg/ml; format: functional, organism-based
Nakaseomyces glabratus [3] = test: Antimicrobial activity against polyene-resistant Candida glabrata 21229 isolate by E-test; format: functional
Nakaseomyces glabratus [4] = test: Susceptibility of polyene-resistant Candida glabrata 21229 isolate by disk diffusion method; format: functional
Outline: (§1)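 Disk diffusion on Casitone agar (pH 7.2, chloramphenicol 0.5 g/liter) with drug tablets. Tablet drug contents: voriconazole 1 μg, itraconazole 8 μg, amphotericin B/miconazole/clotrimazole 10 μg, fluconazole/ketoconazole 15 μg, nystatin 50 μg. Read-out is growth inhibition zone diameter (mm), mean of triplicates. Isolates were compared by Wilcoxon-Mann-Whitney test, unilateral α = 0.05.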

Nakaseomyces glabratus [5] = test: Susceptibility of polyene-resistant Candida glabrata 21229 isolate at 10 ug by disk diffusion method; format: functional; conditions: read-out: IZ; outline: as §1
Nakaseomyces glabratus [6] = test: Susceptibility of Candida glabrata 21231 isolate at 10 ug by disk diffusion method; format: functional; conditions: read-out: IZ
Outline: (§2)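 Disk diffusion was run on Casitone agar (pH 7.2) with Neosensitab tablets. Tablets held 10 μg for amphotericin B, econazole, miconazole and clotrimazole, and 8 μg for itraconazole. Read-out is the inhibition-zone diameter in mm, as the mean of triplicates. Isolates were compared by Wilcoxon-Mann-Whitney test, unilateral α = 0.05.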

Nakaseomyces glabratus [7] = test: Antimicrobial activity against Candida glabrata 21231 isolate by E-test; format: functional
Nakaseomyces glabratus [8] = test: Susceptibility of Candida glabrata 21229F34 isolate with URA3 by disk diffusion method; format: functional
Nakaseomyces glabratus [9] = test: Susceptibility of Candida glabrata 21229C218 isolate expressing ERG6 gene by disk diffusion method; format: functional
Outline: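 Complemented ura3 derivative carrying a plasmid-borne ERG6 copy was selected on selective medium. Amphotericin B susceptibility was tested by disk diffusion on Casitone agar (pH 7.2) with Neosensitab tablets. Read-out is the growth-inhibition zone diameter in mm.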

Nakaseomyces glabratus [10] = test: Susceptibility of Candida glabrata 21231 isolate at 15 ug by disk diffusion method; format: functional; conditions: read-out: IZ; outline: as §1
Nakaseomyces glabratus [11] = test: Susceptibility of polyene-resistant Candida glabrata 21229 isolate at 15 ug by disk diffusion method; format: functional; conditions: read-out: IZ; outline: as §1
Nakaseomyces glabratus [12] = test: Susceptibility of polyene-resistant Candida glabrata 21229 isolate at 8 ug by disk diffusion method; format: functional; conditions: read-out: IZ; outline: as §1
Nakaseomyces glabratus [13] = test: Susceptibility of Candida glabrata 21231 isolate at 8 ug by disk diffusion method; format: functional; conditions: read-out: IZ; outline: as §2
Nakaseomyces glabratus [14] = test: Susceptibility of polyene-resistant Candida glabrata 21229 isolate at 1 ug by disk diffusion method; format: functional; outline: as §1
Nakaseomyces glabratus [15] = test: Susceptibility of polyene-resistant Candida glabrata 21229 isolate at 50 ug by disk diffusion method; format: functional, organism-based; outline: as §1
Nakaseomyces glabratus [16] = test: Susceptibility of Candida glabrata 21231 isolate at 50 ug by disk diffusion method; format: functional, organism-based; outline: as §1

Row | Molecule | MIC (Nakaseomyces glabratus [3]) [µg/mL] | zone of inhibition at 10 µg/disc (Nakaseomyces glabratus [5]) [mm] | zone of inhibition at 10 µg/disc (Nakaseomyces glabratus [6]) [mm] | MIC (Nakaseomyces glabratus [7]) [µg/mL] | other results
1 | Nc1c(/N=N/c2ccc(-c3ccc(/N=N/c4cc(S(=O)(=O)O)c5ccccc5c4N)cc3)cc2)cc(S(=O)(=O)O)c2ccccc12 |  |  |  |  | Activity (Nakaseomyces glabratus [1]): inactive; Activity (Nakaseomyces glabratus [2]): inactive
2 | C[C@@H]1[C@H](O)[C@@H](C)/C=C/C=C/C=C/C=C/C=C/C=C/C=C/[C@H](O[C@@H]2O[C@H](C)[C@@H](O)[C@H](N)[C@@H]2O)C[C@@H]2O[C@](O)(C[C@@H](O)C[C@@H](O)[C@H](O)CC[C@@H](O)C[C@@H](O)CC(=O)O[C@H]1C)C[C@H](O)[C@H]2C(=O)O [AMPHOTERICIN B] | 1.3 (≈ 1.41 µM) | 13 | 34 | 0.029 (≈ 0.0314 µM) | inhibition zone (IZ) (Nakaseomyces glabratus [4]): 16 mm; inhibition zone (IZ) (Nakaseomyces glabratus [8]): 16 mm; inhibition zone (IZ) (Nakaseomyces glabratus [9]): 30 mm
3 | CC[C@H](C)C[C@H](C)CCCCCCCCC(=O)N[C@H]1C[C@@H](O)[C@@H](NCCN)NC(=O)[C@@H]2[C@@H](O)CCN2C(=O)[C@H]([C@H](O)CCN)NC(=O)[C@H]([C@H](O)[C@@H](O)c2ccc(O)cc2)NC(=O)[C@@H]2C[C@@H](O)CN2C(=O)[C@H]([C@@H](C)O)NC1=O [CASPOFUNGIN] | 0.024 (≈ 0.022 µM) |  |  | 0.023 (≈ 0.021 µM) | 
4 | Clc1ccccc1C(c1ccccc1)(c1ccccc1)n1ccnc1 [CLOTRIMAZOLE] |  | 40 | 26 |  | 
5 | OC(Cn1cncn1)(Cn1cncn1)c1ccc(F)cc1F [FLUCONAZOLE] | 1 (≈ 3.27 µM) |  |  | 3.7 (≈ 12.1 µM) | zone of inhibition at 15 µg/disc (Nakaseomyces glabratus [10]): 20 mm; zone of inhibition at 15 µg/disc (Nakaseomyces glabratus [11]): 50 mm
6 | CCC(C)n1ncn(-c2ccc(N3CCN(c4ccc(OCC5COC(Cn6cncn6)(c6ccc(Cl)cc6Cl)O5)cc4)CC3)cc2)c1=O (stereo not drawn) [ITRACONAZOLE] | 1.8 (≈ 2.55 µM) |  |  | 18.7 (≈ 26.5 µM) | zone of inhibition at 8 µg/disc (Nakaseomyces glabratus [12]): 30 mm; zone of inhibition at 8 µg/disc (Nakaseomyces glabratus [13]): 16 mm
7 | CC(=O)N1CCN(c2ccc(OCC3COC(Cn4ccnc4)(c4ccc(Cl)cc4Cl)O3)cc2)CC1 (stereo not drawn) [KETOCONAZOLE] | 0.034 (≈ 0.064 µM) |  |  | 0.136 (≈ 0.256 µM) | zone of inhibition at 15 µg/disc (Nakaseomyces glabratus [10]): 24 mm; zone of inhibition at 15 µg/disc (Nakaseomyces glabratus [11]): 50 mm
8 | Clc1ccc(COC(Cn2ccnc2)c2ccc(Cl)cc2Cl)c(Cl)c1 (stereo not drawn) [MICONAZOLE] |  | 30 | 18 |  | 
9 | C[C@@H](c1ncncc1F)[C@](O)(Cn1cncn1)c1ccc(F)cc1F [VORICONAZOLE] | 0.047 (≈ 0.135 µM) |  |  | 0.125 (≈ 0.358 µM) | zone of inhibition at 1 µg/disc (Nakaseomyces glabratus [14]; Nakaseomyces glabratus, 21229, read-out: IZ): 43 mm; zone of inhibition at 1 µg/disc (Nakaseomyces glabratus [14]; read-out: IZ): 43 mm
10 | NYSTATIN |  |  |  |  | inhibition zone (IZ) (Nakaseomyces glabratus [15]): 16 mm; inhibition zone (IZ) (Nakaseomyces glabratus [16]): 34 mm

Reference: ChEMBL document CHEMBL1142068, “Reduced susceptibility to polyenes associated with a missense mutation in the ERG6 gene in a clinical isolate of Candida glabrata with pseudohyphal growth” (2007)
